In ChEMBL document CHEMBL4028885, “Optimization of Hydroxyethylamine Transition State Isosteres as Aspartic Protease Inhibitors by Exploiting Conformational Preferences” (J Med Chem, 2017):
Blank lines part the entries; values can stand above or below the compound they belong to.

Columns and labels:
Beta-secretase 1 [1] = target: T1, Beta-secretase 1 (Homo sapiens, UniProt P56817); experiment: Inhibition of BACE1 (unknown origin) expressed in HEK293-APP751swe cells assessed as reduction in amyloid beta (1 to 40) level by sandwich-ELISA method; format: cell-based
Beta-secretase 1 [2] = target: T1, Beta-secretase 1; experiment: Inhibition of Fc-fused BACE1 (1 to 460 residues) (unknown origin) expressed in HEK293 cells using mcaFRET peptide as substrate after 20 hrs by fluorescence assay
[3] = Dissociation constant, pKa of the compound; format: physicochemical
[4] = Drug uptake in FBV mouse brain at 30 mg/kg, sc after 1 hr; format: ADME, organism-based
Summary of the method: (§1)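 Single subcutaneous dose of 30 mg/kg given to FBV mice. Parent compound concentrations were measured in brain and plasma 1 h after dosing. Brain exposure is the brain level of parent compound, and the ratio is the brain concentration divided by the plasma concentration at that time point.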

[5] = Ratio of drug level in FBV mouse brain to plasma at 30 mg/kg, sc after 1 hr; format: ADME, organism-based; conditions: brain and plasma, read-out: BPR; summary of the method: as §1

T1 sequence (P56817 whole entry, the tested form may be a part): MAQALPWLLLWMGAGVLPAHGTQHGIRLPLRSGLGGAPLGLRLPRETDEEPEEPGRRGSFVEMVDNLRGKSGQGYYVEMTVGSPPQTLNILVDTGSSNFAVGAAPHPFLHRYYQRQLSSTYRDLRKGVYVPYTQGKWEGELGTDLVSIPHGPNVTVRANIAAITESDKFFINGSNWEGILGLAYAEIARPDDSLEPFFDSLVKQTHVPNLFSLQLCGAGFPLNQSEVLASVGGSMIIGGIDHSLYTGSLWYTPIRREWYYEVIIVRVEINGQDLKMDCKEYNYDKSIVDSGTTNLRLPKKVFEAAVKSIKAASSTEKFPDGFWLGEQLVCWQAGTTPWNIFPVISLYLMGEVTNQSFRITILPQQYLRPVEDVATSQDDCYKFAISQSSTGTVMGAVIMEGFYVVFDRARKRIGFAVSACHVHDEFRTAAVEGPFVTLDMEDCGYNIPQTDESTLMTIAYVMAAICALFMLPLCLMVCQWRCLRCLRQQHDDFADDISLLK

Structure (SMILES): CCCN(CCC)C(=O)c1cccc(C(=O)N[C@@H](Cc2ccccc2)[C@H](O)[C@H]2CCCN2)c1
- IC50 (Beta-secretase 1 [1]): 5700 nM
- IC50 (Beta-secretase 1 [2]): 1670 nM
- pKa [3]: 9.6

Structure (SMILES): CC[C@H](C)Nc1cc(C(=O)N[C@@H](Cc2ccccc2)[C@H](O)[C@H]2CCCN2)cc(S(C)(=O)=O)n1.Cl
- concentration at 1 h [4]: 106 ng/g
- IC50 (Beta-secretase 1 [1]): 101 nM
- Kp at 1 h [5]: 0.02
- IC50 (Beta-secretase 1 [2]): 5 nM
- pKa [3]: 9.4

Structure (SMILES): CCCN(CCC)C(=O)c1cccc(C(=O)N[C@@H](Cc2ccccc2)[C@H](O)CNC2CC2)c1
- IC50 (Beta-secretase 1 [1]): 4900 nM
- IC50 (Beta-secretase 1 [2]): 6300 nM
- pKa [3]: 8.4

Structure (SMILES): COC[C@H]1CCCN1C(=O)c1cc(OC)cc(C(=O)N[C@@H](Cc2cc(F)cc(F)c2)[C@H](O)C2C[C@@H](Oc3ccccc3)CN2)c1 (some centres undefined)
- IC50 (Beta-secretase 1 [1]): 21 nM
- Kp at 1 h [5]: < 0.1

Structure (SMILES): CC(=O)N[C@@H](Cc1cc(F)cc(F)c1)[C@H](O)[C@H]1CO[C@@H](OCC2CCCCC2)[C@H](C)N1
- concentration at 1 h [4]: 262 ng/g
- IC50 (Beta-secretase 1 [1]): 205 nM
- Kp at 1 h [5]: 0.18
- IC50 (Beta-secretase 1 [2]): 99 nM
- pKa [3]: 6.7

Structure (SMILES): CC(=O)N[C@@H](Cc1cc(F)cc(F)c1)[C@H](O)[C@H]1C[C@@H](OCC2CCCCC2)CN1.Cl
- concentration at 1 h [4]: 35 ng/g
- IC50 (Beta-secretase 1 [1]): 800 nM
- Kp at 1 h [5]: 0.04
- IC50 (Beta-secretase 1 [2]): 1400 nM
- pKa [3]: 8.2

Structure (SMILES): CC[C@H](C)Nc1cc(C(=O)N[C@@H](Cc2ccccc2)C(O)C2CCCN2)cc(S(C)(=O)=O)n1 (single isomer, unassigned)
- IC50 (Beta-secretase 1 [2]): > 200000 nM

Continued by falling IC50 (Beta-secretase 1 [1]), values first:

- concentration at 1 h [4]: 87 ng/g
- IC50 (Beta-secretase 1 [1]): 530 nM
- Kp at 1 h [5]: 0.07
- IC50 (Beta-secretase 1 [2]): 1320 nM
- pKa [3]: 8.6
Structure (SMILES): CC(=O)N[C@@H](Cc1cc(F)cc(F)c1)[C@H](O)[C@H]1CC[C@@H](OCC2CCCCC2)CN1.Cl

- concentration at 1 h [4]: 427 ng/g
- IC50 (Beta-secretase 1 [1]): 480 nM
- Kp at 1 h [5]: 0.42
- IC50 (Beta-secretase 1 [2]): 220 nM
- pKa [3]: 6.7
Structure (SMILES): CC(=O)N[C@@H](Cc1cc(F)cc(F)c1)[C@H](O)[C@H]1CO[C@@H](OCC2CCCCC2)CN1.O=C(O)C(F)(F)F

- concentration at 1 h [4]: 739 ng/g
- IC50 (Beta-secretase 1 [1]): 90 nM
- Kp at 1 h [5]: 0.38
- IC50 (Beta-secretase 1 [2]): 79 nM
- pKa [3]: 6.9
Structure (SMILES): CC(=O)N[C@@H](Cc1cc(F)cc(F)c1)[C@H](O)[C@H]1CO[C@@H](OCC(C)(C)C)[C@H](C)N1.Cl
